# Measured values reported in ChEMBL document CHEMBL5104174, “Development of tumor-targeting aza-vesamicol derivatives with high affinity for sigma receptors for cancer theranostics” (RSC Med Chem, 2022).
# Legend:
# [1] = target: Sigma non-opioid intracellular receptor 1 (Rattus norvegicus, UniProt Q9R0C9); assay: Displacement of (+)-[3H]pentazocine from sigma-1 receptor in Sprague-Dawley rat cerebral membrane incubated for 90 mins by liquid scintillation counter analysis; assay type: cell membranes, Cerebrum
# Sigma non-opioid intracellular receptor 1, sequence (Q9R0C9 whole entry): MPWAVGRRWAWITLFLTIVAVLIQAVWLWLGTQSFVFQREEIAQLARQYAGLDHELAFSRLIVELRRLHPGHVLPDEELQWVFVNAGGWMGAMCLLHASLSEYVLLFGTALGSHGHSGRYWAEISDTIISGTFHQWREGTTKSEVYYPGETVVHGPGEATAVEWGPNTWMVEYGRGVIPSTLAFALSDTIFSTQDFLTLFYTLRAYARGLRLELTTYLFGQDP
# [2] = target: T1, Sigma intracellular receptor 2 (Rattus norvegicus, UniProt Q5U3Y7); assay: Displacement of [3H]DTG from sigma-2 receptor in Sprague-Dawley rat liver membrane incubated for 90 mins in presence of by liquid scintillation counter analysis (+)-pentazocine by liquid scintillation counter analysis; assay type: cell membranes
# T1 sequence (Q5U3Y7 whole entry): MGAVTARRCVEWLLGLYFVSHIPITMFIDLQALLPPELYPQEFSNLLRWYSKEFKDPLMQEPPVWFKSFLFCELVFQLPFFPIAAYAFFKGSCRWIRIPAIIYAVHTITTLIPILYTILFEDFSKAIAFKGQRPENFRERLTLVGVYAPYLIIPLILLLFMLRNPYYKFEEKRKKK
# [3] = Metabolic stability in mouse plasma assessed parent compound remaining at 74 to 93 kBq incubated for 1 hrs by RP-HPLC analysis; assay type: ADME, cell-free; conditions: dose 74-93 kBq, read-out: Stability
# Summary of the method: (§1)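 Ice-cold acetonitrile added, centrifuged 1700 g for 15 min at 4 °C, filtered 0.45 μm. Intact tracer measured by RP-HPLC; mean ± SD of three samples.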
# [4] = 1-Octanol/PBS partition coefficient, logP of the compound at pH 7.4 by shake flask method; assay type: physicochemical
# Summary of the method: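 Radioiodinated tracer partitioned between 1-octanol and 0.1 M phosphate buffer pH 7.4 by shake-flask. Ratio of radioactivity in octanol to that in buffer, expressed as log P. Mean ± SD of four samples.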
# [5] = Drug uptake in tumor of Balb/c mouse xenografted with human DU-145 cells assessed as radioactivity at 37 kBq, iv and measured upto 24 hrs post-injection by gamma counter analysis; assay type: ADME, organism-based, Neoplasm; conditions: in vivo
# Summary of the method: (§2)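 About 5 × 10⁶ DU-145 cells injected sc into the right dorsum of 4-week-old male BALB/c nude mice. Sacrificed at 1 and 24 h. Gamma counting, expressed as % injected dose, mean ± SD.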
# [6] = Stability of the compound in pH 7.4 phosphate buffer assessed as parent compound remaining at 22 to 82 kBq incubated for 24 hrs by RP-HPLC analysis; assay type: physicochemical; conditions: dose 22-82 kBq, read-out: Stability
# [7] = Drug uptake in tumor of Balb/c mouse xenografted with human DU-145 cells assessed as radioactivity at 37 kBq, iv and measured after 1 hrs post-injection by gamma counter analysis; assay type: ADME, organism-based, Neoplasm; conditions: in vivo; summary of the method: as §2
# [8] = Drug uptake in human DU-145 cells assessed as radioactivity at 3.7 kBq incubated for 15 to 120 mins; assay type: ADME, cell-based; conditions: time 15-120 min
# Summary of the method: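 DU-145 cells grown in RPMI 1640 with 10% FBS, seeded and pre-incubated 24 h. Washed with ice-cold PBS, lysed in 1 M NaOH, counted and normalized to BCA protein. Mean ± SD.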
# [9] = Biodistribution in ddY mouse neck assessed as radioactivity at 18 to 33 kBq, […] by gamma counter analysis; assay type: ADME, organism-based; conditions: in vivo, iv, dose 18-33 kBq
# [10] = Biodistribution in ddY mouse blood assessed as blood clearance by measuring radioactivity at 18 to 33 kBq, iv […] and measured upto 24 hrs post-injection by gamma counter analysis; assay type: ADME, organism-based; conditions: in vivo, dose 18-33 kBq
# Summary of the method: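 Male ddY mice, 6 weeks old, 28–30 g. Sacrificed at 10, 30 min, 1, 4, 8 and 24 h postinjection. Tissue radioactivity counted in a gamma counter.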
# [11] = Metabolic stability in mouse plasma assessed parent compound remaining at 74 to 93 kBq incubated for 24 hrs by RP-HPLC analysis; assay type: ADME, cell-free; conditions: dose 74-93 kBq, read-out: Stability; summary of the method: as §1
# [12] = Biodistribution in lung of Balb/c mouse xenografted with human DU-145 cells assessed as radioactivity at 37 kBq, iv and measured upto 24 hrs post-injection by gamma counter analysis; assay type: ADME, organism-based; conditions: in vivo; summary of the method: as §2
# [13] = Biodistribution in liver of Balb/c mouse xenografted with human DU-145 cells assessed as radioactivity at 37 kBq, iv and measured upto 24 hrs post-injection by gamma counter analysis; assay type: ADME, organism-based; conditions: in vivo; summary of the method: as §2
# [14] = Biodistribution in kidney of Balb/c mouse xenografted with human DU-145 cells assessed as radioactivity at 37 kBq, iv and measured upto 24 hrs post-injection by gamma counter analysis; assay type: ADME, organism-based; conditions: in vivo; summary of the method: as §2
# [15] = Drug uptake in thyroid gland of Balb/c mouse xenografted with human DU-145 cells at 38 MBq, iv and measured after 24 hrs post-injection by SPECT/CT analysis; assay type: ADME, organism-based; conditions: in vivo
# Summary of the method: (§3)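 DU-145 sc xenografts in BALB/c nude mice. HPLC-purified 123I-tracer given iv, 50 MBq or 38 MBq per tracer. Small-animal SPECT/CT at 24 h postinjection, 0.8 mm voxels.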
# [16] = Drug uptake in pancreas of Balb/c mouse xenografted with human DU-145 cells at 38 MBq, iv and measured after 24 hrs post-injection by SPECT/CT analysis; assay type: ADME, organism-based; conditions: in vivo; summary of the method: as §3
# [17] = Drug uptake in tumor of Balb/c mouse xenografted with human DU-145 cells at 38 MBq, iv and measured after 24 hrs post-injection by SPECT/CT analysis; assay type: ADME, organism-based, Neoplasm; conditions: in vivo; summary of the method: as §3
# [18] = Drug uptake in thyroid gland of Balb/c mouse xenografted with human DU-145 cells at 50 MBq, iv and measured after 24 hrs post-injection by SPECT/CT analysis; assay type: ADME, organism-based; conditions: in vivo; summary of the method: as §3
# [19] = Drug uptake in pancreas of Balb/c mouse xenografted with human DU-145 cells at 50 MBq, iv and measured after 24 hrs post-injection by SPECT/CT analysis; assay type: ADME, organism-based; conditions: in vivo; summary of the method: as §3
# [20] = Drug uptake in tumor of Balb/c mouse xenografted with human DU-145 cells at 50 MBq, iv and measured after 24 hrs post-injection by SPECT/CT analysis; assay type: ADME, organism-based, Neoplasm; conditions: in vivo; summary of the method: as §3
structure (smiles),measurement,setting,value
O[C@H]1CCCC[C@@H]1N1CCN(CCc2ccc(Br)cc2)CC1 (relative stereo),Ki,[1],0.0098 µM
same,Ki,[2],0.0445 µM
O[C@H]1CCC[C@@H]1N1CCN(CCCc2cccc([125I])c2)CC1 (relative stereo),remaining at 1 h,[3],96.5%
same,logD,[4],2.5
same,Drug uptake,[5],Active
same,remaining at 24 h,[6],96.3%
same,Drug uptake,[7],Active
same,Drug uptake,[8],Active
same,Drug uptake,[9],Active
same,Drug uptake,[10],Active
same,remaining at 24 h,[11],94.8%
O[C@H]1CCC[C@@H]1N1CCN(CCCc2cccc(Br)c2)CC1 (relative stereo),Ki,[1],0.0048 µM
same,Ki,[2],0.0081 µM
O[C@H]1CCCC[C@@H]1N1CCC(c2ccc([125I])cc2)CC1,Drug uptake,[5],Active
same,Drug uptake,[12],Active
same,Drug uptake,[13],Active
same,Drug uptake,[14],Active
O[C@H]1CCC[C@@H]1N1CCN(CCc2ccccc2Br)CC1 (relative stereo),Ki,[1],0.0215 µM
same,Ki,[2],0.371 µM
O[C@H]1CCCC[C@@H]1N1CCN(CCCc2cccc(Br)c2)CC1 (relative stereo),Ki,[1],0.0077 µM
same,Ki,[2],0.0222 µM
O[C@H]1CCCC[C@@H]1N1CCN(CCc2cccc(Br)c2)CC1 (relative stereo),Ki,[1],0.0172 µM
same,Ki,[2],0.0251 µM
O[C@H]1CCCC[C@@H]1N1CCN(CCCc2ccc(Br)cc2)CC1 (relative stereo),Ki,[1],0.0044 µM
same,Ki,[2],0.026 µM
O[C@H]1CCC[C@@H]1N1CCN(CCc2cccc([125I])c2)CC1 (relative stereo),remaining at 1 h,[3],95.6%
same,logD,[4],2.08
same,Drug uptake,[5],Active
same,remaining at 24 h,[6],96.9%
same,Drug uptake,[7],Active
same,Drug uptake,[8],Active
same,Drug uptake,[9],Active
same,Drug uptake,[10],Active
same,remaining at 24 h,[11],81.3%
O[C@H]1CCC[C@@H]1N1CCN(CCCc2cccc([123I])c2)CC1 (relative stereo),Drug uptake,[15],Active
same,Drug uptake,[16],Active
same,Drug uptake,[17],Active
O[C@H]1CCC[C@@H]1N1CCN(CCc2ccc(Br)cc2)CC1 (relative stereo),Ki,[1],0.0099 µM
same,Ki,[2],0.148 µM
O[C@H]1CCC[C@@H]1N1CCN(CCc2cccc([123I])c2)CC1 (relative stereo),Drug uptake,[18],Active
same,Drug uptake,[19],Active
same,Drug uptake,[20],Active
O[C@H]1CCC[C@@H]1N1CCN(CCc2cccc(Br)c2)CC1 (relative stereo),Ki,[1],0.0124 µM
same,Ki,[2],0.138 µM
O[C@H]1CCC[C@@H]1N1CCN(CCCc2ccccc2Br)CC1 (relative stereo),Ki,[1],0.0371 µM
same,Ki,[2],0.116 µM
O[C@H]1CCC[C@@H]1N1CCN(CCCc2cccc(I)c2)CC1 (relative stereo),Ki,[1],0.0146 µM
same,Ki,[2],0.0169 µM
O[C@H]1CCCC[C@@H]1N1CCN(CCCc2ccccc2Br)CC1 (relative stereo),Ki,[1],0.0194 µM
same,Ki,[2],0.0325 µM
O[C@H]1CCC[C@@H]1N1CCN(CCCc2ccc(Br)cc2)CC1 (relative stereo),Ki,[1],0.0081 µM
same,Ki,[2],0.0126 µM
O[C@H]1CCC[C@@H]1N1CCN(CCc2cccc(I)c2)CC1 (relative stereo),Ki,[1],0.0079 µM
same,Ki,[2],0.0736 µM
O[C@H]1CCCC[C@@H]1N1CCN(CCCc2ccc([125I])cc2)CC1 (relative stereo),Drug uptake,[5],Active
same,Drug uptake,[12],Active
same,Drug uptake,[13],Active
same,Drug uptake,[14],Active
O[C@H]1CCCC[C@@H]1N1CCN(CCc2ccccc2Br)CC1 (relative stereo),Ki,[1],0.0102 µM
same,Ki,[2],0.0418 µM
